The source made the active and inactive calls.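 Rule for the calls, unless noted: active = inhibition above 20% together with a positive visual image hit; inconclusive = visual image hit but inhibition not above 20%; inactive = no visual image hit.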

Test [1] is described as follows: inhibitors of TNFa-induced NFkB p65 translocation, primary screen, imaging, HUVEC, MLSMR starter and 10KST1 sets (AID 438).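 For inhibition: signal is the nuclear over cytoplasmic p65 intensity ratio per well.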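 Note: compound added about 3h40 before a 20 min TNFalpha stimulation.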 The conditions noted are these: HUVEC TNFa-induced p65 nuclear translocation; cell count: measured here: nuclei count (cytotoxicity indicator), at 2.08 µM; inhibition: at 2 µM, stronger effect = higher value, 0% TNFa-plus-vehicle, 100% no-TNFa wells.
Test [2] in a line: endothelial E-selectin expression blockers – imaging, HUVEC, immunofluorescence, MLSMR starter and 10KST1 sets, primary screen (AID 487;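 active = visually confirmed hit in the image check and inhibition above 20%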;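 for inhibition: signal is fraction of cell area covered by stained E-selectin grains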;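 for nuclei count: 100% = median nuclei count of all wells on the same plate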). The conditions noted are these: HUVEC TNFalpha-induced E-selectin immunofluorescence imaging, at 2 µM; inhibition: stronger effect = higher value; nuclei count: measured here: cell number, toxicity.
A short description of test [3]: Primary imaging screen for DUSP6 inhibitors that restore phospho-Erk in transfected HeLa cells, chemical complementation (AID 609;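 active = compounds giving at least 50% inhibition in the cell-based MKP-3 phosphatase rescue imaging test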;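 for inhibition: phospho-Erk level distribution per well compared with pooled transfected vehicle control wells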). The conditions noted are these: HeLa MKP-3 transfected, phospho-Erk imaging KS statistic, at 10 µM, cells stimulated with TPA for 15 min.
Test [4] deals with Dual specificity protein phosphatase 6 (Homo sapiens) (UniProt Q16828). The test is described as above. The conditions noted are these: HeLa MKP-3 transfected, phospho-Erk imaging KS statistic; at 10 µM; stronger effect = higher value; cells stimulated with TPA for 15 min.
Chain of Dual specificity protein phosphatase 6 (Homo sapiens) (Q16828 whole entry, looked up): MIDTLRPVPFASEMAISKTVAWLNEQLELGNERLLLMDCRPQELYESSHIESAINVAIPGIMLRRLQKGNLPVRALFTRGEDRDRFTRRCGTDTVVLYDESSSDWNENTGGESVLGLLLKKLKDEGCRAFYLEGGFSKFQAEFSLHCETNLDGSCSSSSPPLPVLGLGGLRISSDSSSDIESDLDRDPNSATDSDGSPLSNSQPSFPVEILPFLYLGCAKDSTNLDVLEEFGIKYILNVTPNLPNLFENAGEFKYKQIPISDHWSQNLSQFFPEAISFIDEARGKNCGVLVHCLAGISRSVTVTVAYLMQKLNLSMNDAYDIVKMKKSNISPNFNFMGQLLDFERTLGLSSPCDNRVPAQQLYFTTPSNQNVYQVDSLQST
Test [5] deals with Voltage-gated potassium channel subunit beta-2 (Rattus norvegicus) (UniProt P62483). As to the kind of experiment: inhibitors of rat Kvbeta2 reductase activity – biochemical, NADPH fluorescence, primary screen (AID 622;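 active = fluorescence slope higher than the sample average by over 3 SD, cut at about -0.22 in these data, passing the limit was not always enough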;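 note: slope of raw intensity against log time taken from 70 to 1610 s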). The conditions noted are these: recombinant KvBeta, 4-cyanobenzaldehyde reduction, at 10 µM, stronger effect = higher value.
Chain of Voltage-gated potassium channel subunit beta-2 (Rattus norvegicus) (P62483 whole entry, looked up): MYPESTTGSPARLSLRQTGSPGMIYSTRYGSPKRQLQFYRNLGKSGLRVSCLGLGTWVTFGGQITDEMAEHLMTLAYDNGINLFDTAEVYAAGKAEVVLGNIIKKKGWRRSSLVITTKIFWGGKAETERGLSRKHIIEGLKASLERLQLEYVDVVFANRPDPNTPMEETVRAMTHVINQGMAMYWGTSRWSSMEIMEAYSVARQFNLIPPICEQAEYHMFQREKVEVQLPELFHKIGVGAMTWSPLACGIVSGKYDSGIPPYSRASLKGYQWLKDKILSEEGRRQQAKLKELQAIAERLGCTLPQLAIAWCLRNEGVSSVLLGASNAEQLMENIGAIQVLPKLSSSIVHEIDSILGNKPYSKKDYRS
Test [6] shares this target. Briefly: enhancers of rat Kvbeta2 NADPH turnover – biochemical, NADPH fluorescence, primary screen (AID 623;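 active = NADPH fluorescence slope more negative than the mean of all samples by about 3 SD, 99.7% confidence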;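 note: fluorescence intensity change per second fitted from 20 to 320 s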). The conditions noted are these: Recombinant KvBeta, NADPH fluorescence decrease slope, 10 min; at 10 µM; stronger effect = lower value.
For test [7], the target named is Alpha-2C adrenergic receptor (Homo sapiens) (UniProt P18825). Briefly: compounds altering alpha2C-coupled GIRK flux – cell-based, HEK293 alpha2C/GIRK1/2, thallium flux, primary screen (AID 624;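 active = fluorescence slope after compound addition differing from the mean of all screened samples at 99.7% confidence, in either direction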;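 note: slope of fluorescence ratio to pre-addition baseline per second over 15 to 24 s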). The conditions noted are these: thallium flux BTC fluorescence, at 10 µM, actives lie on both sides.
Chain of Alpha-2C adrenergic receptor (Homo sapiens) (P18825 whole entry, looked up): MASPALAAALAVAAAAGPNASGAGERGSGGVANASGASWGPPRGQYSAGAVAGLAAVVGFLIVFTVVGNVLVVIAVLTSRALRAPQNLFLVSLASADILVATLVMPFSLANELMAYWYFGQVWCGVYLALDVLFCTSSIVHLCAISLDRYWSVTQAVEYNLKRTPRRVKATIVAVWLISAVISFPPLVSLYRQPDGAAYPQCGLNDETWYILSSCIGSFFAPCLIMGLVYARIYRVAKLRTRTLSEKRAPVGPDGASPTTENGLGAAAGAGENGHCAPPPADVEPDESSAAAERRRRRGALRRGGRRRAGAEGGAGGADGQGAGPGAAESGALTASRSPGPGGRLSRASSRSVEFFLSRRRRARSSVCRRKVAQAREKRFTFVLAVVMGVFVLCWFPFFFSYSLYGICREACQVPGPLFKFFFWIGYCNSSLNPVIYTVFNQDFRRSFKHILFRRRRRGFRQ
Test [8] in a line: inhibitors of larval lipid processing in zebrafish, primary screen, whole organism, PED6 fluorescence, gall bladder and intestine (AID 686;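 active = a full or partial loss of lipid-probe fluorescence in the fish gall bladder, intestine or both, judged by eye; inactive = no fluorescence loss, or compound toxic to the fish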;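 note: larvae 5 to 7 days old with five fish per well; signal comes from phospholipase A2 cleavage of quenched PED6 carried via bile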). The conditions noted are these: Zebrafish larvae PED6 lipid processing, fluorescence scoring; screened at 20 µM (by protocol). In short, it runs like this: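 system = live zebrafish larvae aged 5-7 days, whole organism | probe or stimulus = ingested quenched lipid PED6 at 100 nM | doses = 20 µM single dose | timing = overnight exposure | detection = fluorescence microscopy with visual scoring of gall bladder and intestine | read-out = visual per-well fluorescence inhibition score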

Test [9] can be described thus: loss of swimming-algae plug formation – whole organism, Chlamydomonas reinhardtii, WT vs cilia-less mutant, absorbance, 96-well, primary screen (AID 463189;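 active = inhibition at or above 50% relative to wild type and mutant plate controls; inactive = inhibition below 50%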;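 note: 0% = wild type cc124 cells in DMSO and 100% = ciliumless bld1 mutant cells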). The conditions noted are these: Chlamydomonas reinhardtii gravitaxis, OD600 absorbance, 2 days; at 10 µM; stronger effect = higher value.
Where [10] appears, read: measured here: cell density z-score.
The mark [11] stands for this setting: measured here: nuclear c-Myc green intensity z-score.
The mark [12] stands for this setting: measured here: nuclear pErk red intensity z-score, stronger effect = higher value.

The term inhibition denotes the drop in the measured response relative to a control, in per cent. Turning to `OCCN(CCO)c1ncnc2c1sc1nc(N3CCOCC3)c3c(c12)CCCC3`, the cell count in [1] is 597. For the same compound, the inhibition is -26.4% (inactive) in test [1], -62.2% (inactive) in [2], 7.73% (inactive) in test [4] and -3.05% (inactive) in test [9]. In test [2], the nuclei count was found to be 167%. In addition, the z-score is 0.421 in test [3] (setting [10]), -0.458 in test [3] (setting [11]) and -0.129 in test [3] (setting [12]). For the same compound, in test [5], the fluorescence slope was -0.275 (inactive). Further, the NADPH fluorescence slope in test [6] is 1.3e-05 (inactive). Moreover, the slope in test [7] is 0.00534 (inactive). For the same compound, in test [8], the call was inactive.
As to `CN1CCC2(CC1)C1CN(C)CC=C1C(C#N)=C(N)C2(C#N)C#N` (stereo unspecified), the cell count in test [1] came out at 542. For the same compound, the inhibition in test [1] was -8.9% (inactive); in [2], -165% (inactive); in test [4], 2.46% (inactive); in test [9], 11.5% (inactive). In test [2], this compound displayed a nuclei count of 198%. Further, the z-score in [3] (setting [10]) is -1.09; in test [3] (setting [11]) it was 0.771; in [3] (setting [12]) it was 1.17. In addition, the fluorescence slope in test [5] is -0.349 (inactive). For the same compound, in test [6], the NADPH fluorescence slope is -8.7e-06 (inactive). Besides, the slope in test [7] is 0.0029 (inactive). In addition, in test [8], the call was inactive.
Turning to `CN1CCN(C(=O)CSc2nc(-c3ccncc3)ccc2C#N)CC1`, the cell count in test [1] came out at 690. In addition, the inhibition in test [1] is -11.2% (inactive); in [2] it was -21.2% (inactive); in [4] it was -7.28% (inactive); in test [9], -6.09% (inactive). Besides, the nuclei count in test [2] amounted to 192%. Moreover, the z-score in test [3] (setting [10]) was 0.498; in [3] (setting [11]), 0.894; in test [3] (setting [12]), -1.8. Further, in test [5], the fluorescence slope is -0.416 (inactive). Further, in test [6], the NADPH fluorescence slope was -5e-05 (inactive). For the same compound, the slope in test [7] was 0.00348 (inactive). Moreover, the compound was classed as inactive in [8].
With `COC(=O)COn1c(SCC(=O)OC)nc2ccccc2c1=O`, the cell count in test [1] turned out to be 300. Also, the inhibition in test [1] is -3.5% (inactive); in [2], -6.8% (inactive); in test [4], -8.59% (inactive); in [9], -12.1% (inactive). This compound also yielded a nuclei count in [2] of 89.2%. For the same compound, the z-score in test [3] (setting [10]) was -1.82; in test [3] (setting [11]) it was 0.261; in test [3] (setting [12]) it was 0.27. The fluorescence slope in test [5] is -0.442 (inactive). Besides, the NADPH fluorescence slope in test [6] is -0.000116 (inactive). Besides, in test [7], the slope was 0.00782 (inactive). For the same compound, in test [8], the call was inactive.
As for `CCCCOc1ccc(C2CC(=O)N(C)C2=O)cc1` (stereo unspecified), in test [1], the cell count was 641. For the same compound, the inhibition in test [1] is -9.7% (inactive); in [2], 63.8% (inactive); in [4] it was 7.48% (inactive); in test [9], 3.29% (inactive). In addition, the nuclei count in test [2] is 175%. The z-score in test [3] (setting [10]) was -0.371; in test [3] (setting [11]) it was -0.965; in test [3] (setting [12]), 1.92. Besides, in test [5], the fluorescence slope is -0.516 (inactive). Also, the NADPH fluorescence slope in test [6] was -6.5e-05 (inactive). In test [7], the slope was 0.00432 (inactive). In addition, the call in test [8] was inactive.
On to `CN(C)c1oc(-c2cccs2)nc1C#N`, for which the cell count in [1] stood at 443. The inhibition in [1] was -7.1% (inactive); in [2] it was -173% (inactive); in test [4], 6.04% (inactive); in [9], 4.07% (inactive). In addition, the nuclei count in test [2] turned out to be 157%. Besides, the values for the z-score in [3] (setting [10]), in test [3] (setting [11]) and in test [3] (setting [12]) were 1.44, 1.03 and -0.732, respectively. For the same compound, the fluorescence slope in test [5] was -0.052 (inactive). Moreover, in test [6], the NADPH fluorescence slope was -1.6e-06 (inactive). Also, the slope in test [7] is 0.00583 (inactive). Further, the compound was classed as inactive in test [8].
In the case of `COc1ccc(Oc2nc3c(c(=O)n(C)c(=O)n3C)n2Cc2cccc(OC)c2)cc1`, in test [1], the cell count amounted to 468. The inhibition in test [1] was -1.9% (inactive); in test [2] it was -260% (inactive); in test [4] it was 26% (inactive); in [9], 31.4% (inactive). Moreover, the nuclei count in [2] amounted to 162%. The z-score is 1.97 in test [3] (setting [10]), -0.65 in test [3] (setting [11]) and -2.21 in test [3] (setting [12]). For the same compound, the fluorescence slope in test [5] was -0.295 (inactive). Moreover, the NADPH fluorescence slope in [6] was -1.2e-05 (inactive). Also, the slope in test [7] was 0.00507 (inactive). The compound was called inactive in test [8].

For the origin of these results see PubChem BioAssay.
